# Screening results from PubChem BioAssay.
# Only some compounds are listed: those with a hit (about 1.9% of all), similar ones and a draw of the others.
# CHRM4 agonist: CHRM4 agonism in calcium assay; P08173; CHO-K1 hM4/Gqi5, Fluo-8 calcium fluorescence; vehicle 0%, full acetylcholine response 100%; activation, % at 3 µM; 360,000 tested, 0.14% active;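 active = activation above the run mean over all test wells plus 3 SD, cut at about 32% in these data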;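 also: peak over basal fluorescence ratio per well then scaled between controls; 0% = DMSO wells and 100% = acetylcholine at EC100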
# M5 PAM: positive allosteric modulators of human muscarinic M5 receptor; CHO-K1 hM5, Fluo-8 calcium, ACh EC20 PAM; 0% = ACh EC20, 100% = ACh EC100; activation, % at 3 µM; 360,000 tested, 0.3% active; P08912;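 active = activation above the run cutoff, the mean activation of all test compounds plus 3 SD, cut at about 18% in these data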
# Target sequence (P08912 whole entry, looked up): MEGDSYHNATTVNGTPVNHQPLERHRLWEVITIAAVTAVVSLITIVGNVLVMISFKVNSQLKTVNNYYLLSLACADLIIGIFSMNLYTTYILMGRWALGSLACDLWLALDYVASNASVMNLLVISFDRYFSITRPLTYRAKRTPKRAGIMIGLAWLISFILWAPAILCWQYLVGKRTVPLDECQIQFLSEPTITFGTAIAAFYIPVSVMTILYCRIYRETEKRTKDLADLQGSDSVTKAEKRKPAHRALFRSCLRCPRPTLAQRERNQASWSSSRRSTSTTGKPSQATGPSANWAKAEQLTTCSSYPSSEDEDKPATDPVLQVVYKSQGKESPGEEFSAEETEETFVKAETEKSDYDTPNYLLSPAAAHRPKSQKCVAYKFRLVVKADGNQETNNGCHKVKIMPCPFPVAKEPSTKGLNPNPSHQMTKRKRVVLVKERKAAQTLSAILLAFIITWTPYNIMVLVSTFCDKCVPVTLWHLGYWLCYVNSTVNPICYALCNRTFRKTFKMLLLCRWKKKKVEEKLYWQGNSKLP
#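 System: CHO-K1 cell line with stable human muscarinic M5 receptor expression | Also added: EC20 acetylcholine as agonist stimulus | Compound: One concentration, 3 µM final (nominal) | Timing: Fluo-8 loading 80 min at 37 °C plus 30 min room temperature | Measured by: Fluo-8 calcium dye fluorescence, kinetic read | Read-out basis: % activation, ACh-normalized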
# CHRM5 antagonist: antagonists of human muscarinic M5 receptor (CHRM5). inhibition, % at 3 µM. AID 624040. CHO-hM5 cells, Fluo-8 calcium fluorescence, ACh EC80. 360,000 tested, 0.59% active. P08912;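 active = inhibition above a per-plate cutoff, the mean of that plate's test compounds plus 3 SD, cut at about 27% in these data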;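 also: 0% = acetylcholine EC80 with DMSO and 100% = DMSO without agonist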
# M4 PAM: CHRM4 positive allosteric modulation; P08173; 360,000 tested, 0.4% active; CHO-K1 hM4/Gqi5, Fluo-8 calcium fluorescence, ACh EC20; 0% = ACh EC20, 100% = maximal ACh; activation, % at 3 µM;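 active = activation above its plate's cutoff, the mean activation of sample wells plus 3 SD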
# CHRM5 agonist: CHRM5 agonism in calcium assay; CHO-K1 hM5 cells, Fluo-8 calcium fluorescence; 0% DMSO wells, 100% maximal acetylcholine response; activation, % at 3 µM; 360,000 tested, 0.19% active;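 active = activation above the run's mean over test compounds plus 3 SD, cut at about 23% in these data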;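 also: signal is peak over basal fluorescence ratio across the kinetic read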
# CHRM4 antagonist: blocks acetylcholine activation of human M4 receptor. P08173. inhibition, % at 3 µM. CHO-hM4 cells, ACh EC80, Fluo-8 calcium fluorescence. 360,000 tested, 0.73% active. AID 624125;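 active = inhibition above its plate's cutoff, the mean inhibition of sample wells plus 3 SD, cut at about 27% in these data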;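 also: 0% = acetylcholine EC80 with DMSO and 100% = DMSO without agonist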
# Numbers without * were called inactive; ! = repeats disagree.
SMILES,CHRM4 agonist,M5 PAM,CHRM5 antagonist,M4 PAM,CHRM5 agonist,CHRM4 antagonist
CC1=NN(c2ccccc2)C(=O)/C1=C\C=C1\N(C)c2ccccc2C1(C)C,10,-7,12,2,17,4
Cc1nc2ccccc2n1CC(O)COc1ccccc1Cl (stereo unspecified),11,-25,24,-25,3,30*
Cc1nc2ccc(NC(=O)c3ccc(Cl)c(S(=O)(=O)N(C)c4ccccc4)c3)cc2s1,3,2,-2,0,1,-14
COc1cc(F)ccc1-c1csc(C(O)c2ccc(F)c(F)c2)n1 (stereo unspecified),0,-1,-7,8,-2,-3
O=[N+]([O-])c1ccc(Oc2ccc(S(=O)(=O)Nc3ccccc3)cc2)cc1,39*,-21,43*,-40,19,53*
COc1ccc(C(=O)/C=C/c2ccc3c(c2)OCCO3)cc1,2,-3,2,-12,-5,16
CCNC(=S)NC1CC2CCCC(C1)N2Cc1ccc(C)cc1 (stereo unspecified),1,-16,-16,-11,-22,14
O=[N+]([O-])c1cc([N+](=O)[O-])c(Oc2ccc(F)cc2F)cc1NN1CCCCC1,3,3,-11,27*,5,-16
CC(O)(C#CCN1CCCC1)c1ccccc1 (stereo unspecified),0,-13,18,-1,-7,4
Cc1ccc(C)c(N2CCN(S(=O)(=O)c3ccc4c(c3)NC(=O)CO4)CC2)c1,-1,2,-7,-9,-3,-19
CCOC(=O)c1cn(CC#N)c2cc(F)c(F)cc2c1=O,2,8,-4,24*,-3,-9
Cc1nc2sccn2c(=O)c1S(=O)(=O)N1CCN(c2ccccc2)CC1,0,-8,8,-17,-1,61*
CC(=O)c1cccc(NC(=O)/C(=C\c2cccnc2)NC(=O)c2ccccc2)c1,0,-3,13,-12,0,29*
Cc1cc(NC2CCCCC2)nc(NCc2ccccc2)n1,23,-19,30*,-13,6,26
Cc1ccccc1C(=O)NNC(=S)NC(=O)c1ccccc1,41*,-17,7,-5,23,1
Cc1ccc(NC(=O)CCN2CCC(C(N)=O)CC2)cc1,0,14,-11,-4,5,-7
Cc1ccn2c(NC(=O)c3ccccc3)c(-c3cccs3)nc2c1,17,-10,2,-4,4,5
COCCN1CC(CNC(=O)c2cc(COc3ccccc3SC)on2)CC1=O (stereo unspecified),4,4,-16,3,-4,-15
CCCCC[C@H]1CN(C2CCCCC2)C(=O)[C@@H]1CC(=O)NCc1ccccc1,3,-5,14,1,-3,8
CCCN1CCc2nc(SCC(=O)Nc3ccc(C)c(Cl)c3)[nH]c(=O)c2C1,-1,-2,-3,-4,0,-8
Cc1ccc(-n2ncc3c2CC(C)(C)CC3NC(=O)CCN2CCCCC2=O)cc1 (stereo unspecified),0,2,-1,6,-4,-3
CCOC(=O)/C(C(=Nc1ccccc1)Nc1ccccc1)=C(\C)O,-1,-1,-1,4,3,-9
COc1ccc(NC(=O)c2cn(-c3ccccc3)nc2-c2ccncc2)cc1,3,-7,5,0,-4,1
NS(=O)(=O)c1cccc(NC(=O)COC(=O)CCc2ccccc2)c1,1,-7,20,2,-3,1
CC(C)CC[n+]1ccccc1/C=C/c1ccc(N(C)C)cc1,6,-6,29*,-8,4,21
SMILES,CHRM4 agonist,M5 PAM,CHRM5 antagonist,M4 PAM,CHRM5 agonist,CHRM4 antagonist
CN(C)S(=O)(=O)N1CCc2ccc(NC(=O)C3CCCO3)cc2C1 (stereo unspecified),0,2,-1,20*,-3,-4
Cc1ccc(F)cc1CNC(=O)c1cc(COc2ccc3ncccc3c2)on1,25,-16,56*,-19,6,43*
COc1ccc(OC)c(NC(=O)c2nnn(CC(=O)Nc3ccc4c(c3)OCO4)c2N)c1,0,4,-1,-1,-5,0
O=C(Nc1ccnn1C1CCN(C(=O)c2ccc(C(F)(F)F)cc2)CC1)C1CC1,2,-5,5,4,-7,-12
CC(C)=C(C#N)c1nc2ccccc2s1,21,-6,27*,-7,18,20
CCc1ccc(-c2nc(CN3CCC(C(=O)N4CCN(c5ccccc5)CC4)CC3)c(C)o2)cc1,41*,-16,10,-27,6,10
CCn1c(C)nc2cc(S(N)(=O)=O)ccc21,1,-2,-9,-1,0,-5
Cc1ccc(C(=O)COC(=O)CNC(=O)c2ccccc2)s1,1,7,-1,22*,6,-6
CCCCCOc1ccc(Br)cc1CSC(=N)N,12,-17,32*,-14,4,25
COc1cc(CN2C[C@@H](CO)O[C@@H](n3cnc4c(NCC(C)C)ncnc43)C2)cc(OC)c1OC,2,2,17,17*,2,-11
Cc1nnc(SCCn2c(N3CCC(C)CC3)nc3c2c(=O)[nH]c(=O)n3C)s1,2,3,-9,10,2,-7
COc1cccc(NC(=O)c2ccnc(N3CCC(C(=O)NCc4cc(OC)ccc4OC)CC3)c2)c1,7,-1,-2,2,-1,-7
C=CC[n+]1ccc(/C=C2\C=Cc3cc(C)ccc3N2CC)c2ccccc21,4,-18,35*,-12,1,15
COc1cc(Cl)ccc1OCc1cc(C(=O)N2CCCC(OC)C2)no1 (stereo unspecified),3,-9,29*,-1,-6,6
c1ccc(Nc2nc(-c3ccncc3)nc3ccccc23)cc1,0,-4,1,0,0,0
N#Cc1ccccc1OCC(=O)OCCCOC(=O)COc1ccccc1C#N,8,-11,27*,-8,-4,-10
Brc1ccc(CN2CCCCCC2)cc1,1,4,6,4,-12,1
Cc1ccn2c(NCc3ccccc3)c(-c3cccc(SC4CCCCC4)c3)nc2c1,4,-11,13,-8,-6,11
